The results in this text go back to ChEMBL document CHEMBL4196166 (J Med Chem, 2018).

Each structure is given as a SMILES string. The source made the active and inactive calls. No cut-off for these calls is given here.

Data set [1] has as its target Complement C1s subcomponent (Homo sapiens) (UniProt P09871). In words: Inhibition of C1S (unknown origin) at 10 nM to 33.3 uM after 30 mins by gel-based ABPP assay.
The target of data set [2] is Plasminogen (Homo sapiens, UniProt P00747). As to the kind of experiment: Inhibition of plasmin (unknown origin) at 10 nM to 33.3 uM after 30 mins by gel-based ABPP assay.
Chain of Plasminogen (P00747 97-580 limits assumed): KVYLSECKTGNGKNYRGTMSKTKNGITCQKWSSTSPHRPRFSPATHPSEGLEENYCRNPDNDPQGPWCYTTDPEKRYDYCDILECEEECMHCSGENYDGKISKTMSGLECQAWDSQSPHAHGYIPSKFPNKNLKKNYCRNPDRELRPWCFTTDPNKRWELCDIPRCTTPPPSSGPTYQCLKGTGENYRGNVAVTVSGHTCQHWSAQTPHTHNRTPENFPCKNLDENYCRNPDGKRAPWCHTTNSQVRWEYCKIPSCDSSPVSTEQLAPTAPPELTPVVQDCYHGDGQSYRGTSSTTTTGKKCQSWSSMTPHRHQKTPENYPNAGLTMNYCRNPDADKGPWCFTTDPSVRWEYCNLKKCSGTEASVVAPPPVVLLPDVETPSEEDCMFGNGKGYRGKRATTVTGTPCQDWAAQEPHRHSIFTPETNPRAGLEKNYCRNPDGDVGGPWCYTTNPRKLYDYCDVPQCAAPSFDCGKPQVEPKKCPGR
Chain of Plasminogen (P00747 581-810 limits assumed): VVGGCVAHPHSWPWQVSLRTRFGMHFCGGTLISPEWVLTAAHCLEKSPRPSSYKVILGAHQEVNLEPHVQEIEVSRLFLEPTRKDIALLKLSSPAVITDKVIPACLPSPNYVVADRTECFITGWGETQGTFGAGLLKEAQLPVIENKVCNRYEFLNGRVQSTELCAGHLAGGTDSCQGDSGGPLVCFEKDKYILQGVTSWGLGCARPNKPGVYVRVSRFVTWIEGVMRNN
In data set [3] the target is Lysosomal Pro-X carboxypeptidase (Homo sapiens) (UniProt P42785). As to the kind of experiment: Inhibition of prolylcarboxypeptidase (unknown origin) at 10 nM to 33.3 uM after 30 mins by gel-based ABPP assay.
Chain of Lysosomal Pro-X carboxypeptidase (Homo sapiens) (P42785 whole entry): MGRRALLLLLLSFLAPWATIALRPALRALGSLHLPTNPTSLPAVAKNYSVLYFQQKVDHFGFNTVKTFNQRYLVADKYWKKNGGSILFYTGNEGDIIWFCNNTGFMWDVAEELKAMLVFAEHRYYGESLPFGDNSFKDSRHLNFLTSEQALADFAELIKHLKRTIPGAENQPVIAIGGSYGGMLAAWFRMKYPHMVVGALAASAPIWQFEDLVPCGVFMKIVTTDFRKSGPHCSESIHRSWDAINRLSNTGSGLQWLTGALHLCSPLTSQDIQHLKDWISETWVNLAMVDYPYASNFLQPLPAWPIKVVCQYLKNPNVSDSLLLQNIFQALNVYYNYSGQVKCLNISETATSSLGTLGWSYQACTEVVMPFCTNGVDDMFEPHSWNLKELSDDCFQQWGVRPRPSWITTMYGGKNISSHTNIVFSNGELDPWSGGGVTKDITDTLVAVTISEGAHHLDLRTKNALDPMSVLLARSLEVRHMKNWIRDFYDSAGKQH
The target of data set [4] is Transmembrane protease serine 11D (Homo sapiens) (UniProt O60235). In words: Inhibition of transmembrane protease serine 11D (unknown origin) at 10 nM to 33.3 uM after 30 mins by gel-based ABPP assay.
Chain of Transmembrane protease serine 11D (Homo sapiens) (O60235 1-186 limits assumed): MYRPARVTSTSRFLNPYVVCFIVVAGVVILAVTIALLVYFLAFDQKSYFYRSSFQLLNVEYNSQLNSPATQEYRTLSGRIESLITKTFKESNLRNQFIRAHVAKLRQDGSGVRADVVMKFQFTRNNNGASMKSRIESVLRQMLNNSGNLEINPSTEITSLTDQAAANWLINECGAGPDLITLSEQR
Chain of Transmembrane protease serine 11D (Homo sapiens) (O60235 187-418 limits assumed): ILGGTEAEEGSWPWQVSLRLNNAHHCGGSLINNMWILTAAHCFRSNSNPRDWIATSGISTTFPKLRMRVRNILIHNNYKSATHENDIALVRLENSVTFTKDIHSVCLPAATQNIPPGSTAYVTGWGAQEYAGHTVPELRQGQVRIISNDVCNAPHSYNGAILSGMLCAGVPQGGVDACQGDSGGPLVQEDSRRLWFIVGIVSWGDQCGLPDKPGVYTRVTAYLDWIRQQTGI
The subject of data set [5] is Homo sapiens. As to the kind of experiment: Antimetastatic activity against human PSC xenografted in BALB/c nu/nu mouse co-implanted with human AsPC1 cells assessed as reduction in metastasis lesions in liver at 10 mg/kg/day, ip measured after 28 days post first dose by haematoxylin and eosin staining-based microscopic analysis. Format: functional, organism-based. A digest of the protocol:
(§1)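 Female athymic BALB/c nu/nu mice, 6–8 weeks old. 1×10^6 AsPC-1 and 1×10^6 human pancreatic stellate cells in 50 µL PBS injected into the pancreatic tail. Treatment randomized on day 7 (n = 4/group) for 4 weeks: 10 mg/kg/day ip in 50 mM sodium acetate pH 5.5/10% DMSO/1% Kolliphor HS-15, or gemcitabine 75 mg/kg by oral gavage twice weekly, or vehicle. At kill, liver scored for visible macrometastases, fixed in formalin, and 4 µm sections stained with H&E. Chi-square test.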
A general note: In xenograft studies the graft and the host belong to different species.

In data set [6] the test system is ASPC1. In words: Antimetastatic activity against human AsPC1 cells xenografted in BALB/c nu/nu mouse co-implanted with human PSC assessed as reduction in metastasis lesions in liver at 10 mg/kg/day, ip measured after 28 days post first dose by haematoxylin and eosin staining-based microscopic analysis. Format: functional, organism-based. A digest of the protocol:
as §1

For data set [7], the target named is Adenosine receptor A2a (Homo sapiens) (UniProt P29274). As to the kind of experiment: Displacement of [3H]ZM241385 from human wild type adenosine A2A receptor at 10 uM. In a few lines: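 Compounds tested at 10 µM for displacement of 2.5 nM [3H]ZM241385 from human wild-type A2A receptor. Total binding taken without inhibitor. Nonspecific binding defined with 100 µM NECA. At least three independent experiments, each in duplicate. Mean ± SEM.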
Chain of Adenosine receptor A2a (Homo sapiens) (P29274 whole entry): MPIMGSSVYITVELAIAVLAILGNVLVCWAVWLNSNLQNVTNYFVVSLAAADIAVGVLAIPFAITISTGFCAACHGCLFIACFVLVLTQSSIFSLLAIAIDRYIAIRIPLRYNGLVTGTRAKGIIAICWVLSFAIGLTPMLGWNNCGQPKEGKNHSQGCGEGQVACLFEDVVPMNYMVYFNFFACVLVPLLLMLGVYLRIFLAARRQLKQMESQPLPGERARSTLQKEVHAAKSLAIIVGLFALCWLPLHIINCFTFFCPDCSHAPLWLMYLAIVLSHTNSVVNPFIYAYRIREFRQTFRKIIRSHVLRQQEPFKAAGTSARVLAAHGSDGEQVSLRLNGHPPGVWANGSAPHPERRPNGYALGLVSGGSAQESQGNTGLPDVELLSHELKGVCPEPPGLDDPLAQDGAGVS

For data set [8], the target named is T1, Epithelial sodium channel subunit alpha (Homo sapiens, UniProt P37088).
T1 sequence (P37088 whole entry): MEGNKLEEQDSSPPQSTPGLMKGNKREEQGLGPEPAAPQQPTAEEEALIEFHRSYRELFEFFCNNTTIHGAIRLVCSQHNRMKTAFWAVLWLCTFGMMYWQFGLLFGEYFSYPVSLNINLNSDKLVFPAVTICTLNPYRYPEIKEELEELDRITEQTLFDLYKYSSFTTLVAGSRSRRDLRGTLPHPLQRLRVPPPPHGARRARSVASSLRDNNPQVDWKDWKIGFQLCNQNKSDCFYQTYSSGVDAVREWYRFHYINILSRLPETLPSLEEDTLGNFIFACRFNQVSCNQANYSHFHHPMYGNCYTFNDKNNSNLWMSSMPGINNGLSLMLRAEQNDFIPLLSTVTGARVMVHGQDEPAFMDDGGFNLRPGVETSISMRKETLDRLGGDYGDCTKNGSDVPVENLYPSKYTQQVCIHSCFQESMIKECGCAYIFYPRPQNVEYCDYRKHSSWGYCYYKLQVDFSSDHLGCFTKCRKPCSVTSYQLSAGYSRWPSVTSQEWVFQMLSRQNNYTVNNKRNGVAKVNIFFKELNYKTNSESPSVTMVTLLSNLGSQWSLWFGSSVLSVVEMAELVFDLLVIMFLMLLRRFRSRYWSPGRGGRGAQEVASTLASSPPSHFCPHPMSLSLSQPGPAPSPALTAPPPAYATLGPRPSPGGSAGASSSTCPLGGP
As to the kind of experiment: Inhibition of S-3969-stimulated recombinant human ENaC alpha subunit expressed in HEK293 cells at 10 uM preincubated for 5 mins followed by S-3969 stimulation by FLIPR assay. Format: cell-based. As to conditions: hek293, 10 µM. A digest of the protocol:
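HEK-293 cells transfected with human ENaC α, β and γ cDNA together, plated at 20 000 cells/well, incubated overnight at 37 °C. Loaded with membrane-potential red dye for 30 min at 37 °C. Compound preincubated 5 min in HEPES-buffered salt solution (pH 7.4, 0.3% DMSO), then stimulated with 1 µM S-3969, read on FLIPR. Signal normalized to agonist alone (100%) and agonist plus 30 µM benzamil (0%). n = 4 wells.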

Chain of Complement C1s subcomponent (Homo sapiens) (P09871 16-437 limits assumed): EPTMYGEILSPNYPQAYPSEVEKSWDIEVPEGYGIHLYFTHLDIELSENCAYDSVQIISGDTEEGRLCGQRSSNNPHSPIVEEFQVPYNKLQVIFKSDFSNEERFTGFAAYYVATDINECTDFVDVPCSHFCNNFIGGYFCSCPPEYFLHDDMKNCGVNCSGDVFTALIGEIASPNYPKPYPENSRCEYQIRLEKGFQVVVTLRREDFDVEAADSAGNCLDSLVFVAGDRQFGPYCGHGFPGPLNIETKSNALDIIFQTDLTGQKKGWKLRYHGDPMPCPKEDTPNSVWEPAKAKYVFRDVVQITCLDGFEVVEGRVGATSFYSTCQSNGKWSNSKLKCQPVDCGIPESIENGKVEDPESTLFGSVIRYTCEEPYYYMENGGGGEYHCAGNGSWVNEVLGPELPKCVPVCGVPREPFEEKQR
Chain of Complement C1s subcomponent (Homo sapiens) (P09871 438-688 limits assumed): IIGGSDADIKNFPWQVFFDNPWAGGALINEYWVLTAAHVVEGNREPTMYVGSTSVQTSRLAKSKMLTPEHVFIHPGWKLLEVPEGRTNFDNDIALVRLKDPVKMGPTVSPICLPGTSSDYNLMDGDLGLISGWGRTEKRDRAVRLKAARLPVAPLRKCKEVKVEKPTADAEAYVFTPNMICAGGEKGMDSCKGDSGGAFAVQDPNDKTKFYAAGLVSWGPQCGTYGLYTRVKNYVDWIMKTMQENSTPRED

Regarding `COc1ncc(-c2nc(C(=O)NC(=N)N)c(N)nc2N2CCCCCC2)cn1`, the inhibition result in data set [1], in data set [2], in data set [3] and in data set [4] was “Active” in each case. For the same compound, the result in data set [5] and in data set [6] was Active.

As to `N=C(N)NC(=O)c1nc(Cl)c(N2CCCCCC2)nc1N` [N,N-HEXAMETHYLENEAMILORIDE], in data set [7], the inhibition result was “Active”. Further, the “inhibition (INH)” value in data set [8] is listed as “Not Active”.

With `N=C(N)NC(=O)c1nc(-c2cc3ccccc3o2)c(N2CCCCCC2)nc1N`, in data set [8], the “inhibition (INH)” value is on record as “Not Active”.
